From ChEMBL document CHEMBL5335826, “Biochemical and Structural Studies of the Carminomycin 4-O-Methyltransferase DnrK” (J Nat Prod, 2024)
The source made the active and inactive calls. The calls are words filed in the database; no cut-off is given here.

System: Ambystoma mexicanum
Test: Inhibition of Ambystoma mexicanum tail regeneration at 10 uM
Format: functional
In short: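 Stage 42 Ambystoma mexicanum embryos were manually hatched and anesthetized with benzocaine, then given 2 mm tail amputations. They were reared at 18–19 °C in artificial pond water containing test agent in DMSO (0.1% final DMSO), with solutions changed at 3 and 5 dpa. Regeneration was imaged at 0, 3, 5 and 7 dpa, ending at 7 dpa. DMSO vehicle was the negative control and geldanamycin the positive control.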

In the case of COc1cccc2c1C(=O)c1c(cc3c(c1O)[C@@H](O[C@@H]1O[C@@H](C)[C@H](O)[C@@H](O)[C@H]1OC)[C@H](OC)[C@](C)(O)C3=O)C2=O, the “tail regeneration inhibition (active/not active)” value is reported as “inactive”.
For CC(=O)[C@]1(O)Cc2c(O)c3c(c(O)c2[C@@H](O[C@H]2C[C@H](N)[C@H](O)[C@H](C)O2)C1)C(=O)c1c(O)cccc1C3=O, the “tail regeneration inhibition (active/not active)” value was “inactive”.
For COc1cccc2c1C(=O)c1c(O)c3c(c(O)c1C2=O)C[C@@](O)(C(C)=O)C[C@@H]3O[C@H]1C[C@H](N)[C@H](O)[C@H](C)O1, the “tail regeneration inhibition (active/not active)” value was “inactive”.
With CO[C@H]1[C@H](O[C@@H]2c3c(cc4c(c3O)C(=O)c3c(O)cccc3C4=O)C(=O)[C@@](C)(O)[C@H]2OC)O[C@@H](C)[C@H](O)[C@H]1O the “tail regeneration inhibition (active/not active)” value was “inactive”.
For COc1cc(O)c2c(c1)C(=O)c1cc3c(c(O)c1C2=O)[C@@H](O[C@@H]1O[C@@H](C)[C@H](OC)[C@@H](O)[C@H]1OC)[C@H](OC)[C@](C)(O)C3=O, the “tail regeneration inhibition (active/not active)” value was “Active”.
